Assay results from different studies.
Each line is one published result; the experiments were not run side by side.
C3AR1: C3a anaphylatoxin chemotactic receptor (C3AR1, Homo sapiens, UniProt Q16581)
BCHE: Cholinesterase (BCHE, Equus caballus, UniProt P81908)

CC(C)C[C@H](NC(=O)[C@@H](N)[C@@H](C)O)C(=O)N[C@@H](CCC(N)=O)C(=O)N1CCC[C@H]1C(=O)N1CCC[C@H]1C(=O)N[C@@H](C)C(=O)N[C@@H](CO)C(=O)N[C@@H](CO)C(=O)N[C@@H](CCCNC(=N)N)C(=O)N[C@H](CCCNC(=N)N)C(=O)N[C@@H](CCCNC(=N)N)C(=O)N[C@@H](Cc1c[nH]cn1)C(=O)N[C@@H](Cc1ccccc1)C(=O)N[C@@H](Cc1c[nH]cn1)C(=O)N[C@@H](Cc1c[nH]cn1)C(=O)N[C@@H](C)C(=O)N[C@@H](CC(C)C)C(=O)N1CCC[C@H]1C(=O)N1CCC[C@H]1C(=O)NCC(=O)N[C@@H](CCCNC(=N)N)C(=O)O  EC50 (C3AR1; β-arrestin recruitment; agonist): 0.097 µM
CCN(C)C(=O)Oc1ccc(/C=C/C(=O)NC2CCN(Cc3ccccc3)CC2)cc1  IC50 (BCHE; enzyme activity; inhibitor; Ellman): 16.3 µM
CC(C)C[C@H](NC(=O)[C@@H](N)[C@@H](C)O)C(=O)N[C@@H](CCC(N)=O)C(=O)N1CCC[C@H]1C(=O)N1CCC[C@H]1C(=O)N[C@@H](C)C(=O)N[C@@H](CO)C(=O)N[C@@H](CO)C(=O)N[C@@H](CCCNC(=N)N)C(=O)N[C@H](CCCNC(=N)N)C(=O)N[C@@H](CCCNC(=N)N)C(=O)N[C@@H](Cc1c[nH]cn1)C(=O)N[C@@H](Cc1ccccc1)C(=O)N[C@@H](Cc1c[nH]cn1)C(=O)N[C@@H](Cc1c[nH]cn1)C(=O)N[C@@H](C)C(=O)N[C@@H](CC(C)C)C(=O)N1CCC[C@H]1C(=O)N1CCC[C@H]1C(=O)N[C@@H](C)C(=O)N[C@@H](CCCCNC(=N)N)C(=O)O  EC50 (C3AR1; G protein activation; agonist; BRET): 0.259 µM
O=C(N1CCC2(CC1)C[C@@H](CN1CCCCS1(=O)=O)CCO2)C1(c2ccccc2)CCCC1  IC50 (DHX58 (Homo sapiens, UniProt Q96C10); ATPase activity; inhibitor): > 50 µM
COc1ccc(-c2csc(N/N=C(/C=C/c3c(Cl)cccc3Cl)C(=O)O)n2)cc1  IC50 (BCHE; enzyme activity; inhibitor): 5.01 µM
COc1cc(CCC(=O)N2CCC(Cc3ccccc3)CC2)ccc1OC(=O)N(C)C  IC50 (BCHE; enzyme activity; inhibitor; Ellman): 1.3 µM
CCOc1ccc(/C=C/C(=O)N2CCCC(NC(=O)OC(C)(C)C)C2)cc1OC (stereo not shown)  IC50 (BCHE; enzyme activity; inhibitor; Ellman): 13.5 µM
COc1cc2c(cc1OC)CN(CCc1ccc(NC(=O)c3cccc4c(=O)c5cccc(OC)c5[nH]c34)cc1)CC2  Ki (D(1A) dopamine receptor (DRD1, Homo sapiens, UniProt P21728); cell-free assay): > 10 µM
CC(C)(C)OC(=O)NC1CCCN(C(=O)/C=C/c2ccc(Cl)cc2)C1 (stereo not shown)  IC50 (BCHE; enzyme activity; inhibitor; Ellman): > 50 µM
O=C(O)C(/C=C/c1ccc(Cl)cc1)=N\Nc1nc(-c2ccccc2)cs1  IC50 (BCHE; enzyme activity; inhibitor): 2.03 µM
